Columns and labels:
[1] = Half life in human liver microsomes in presence of NADPH by LC-MS/MS analysis; type: ADME, Microsome
[2] = Partition coefficient, logD between n-octanol and pH 7.4 buffer by HPLC analysis; type: physicochemical; details: n-octanol/pH 7.4 buffer
Keap1/Nrf2 = Keap1/Nrf2 (Homo sapiens, UniProt Q14145); assay: Inhibition of Keap1-Nrf2 Interaction (unknown origin) by fluorescence anisotropy; type: protein assay
[3] = molecular target: T1, Keap1/Nrf2 (Homo sapiens) (UniProt Q16236+Q14145); assay: Inhibition of Keap1-Nrf2 Interaction in human HaCaT cells assessed as increase in Nrf2 protein level at 0.25 uM incubated for 16 hrs by Western blot analysis relative to control; type: cell-based
Procedure, shortened: (§1)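 HaCaT keratinocytes were grown in DMEM with 10% FBS and 1% antibiotics, then treated at 70–80% confluence in complete medium, with DMSO as vehicle. RIPA lysates (~40 μg protein) were run on 10% SDS-PAGE and immunoblotted for NRF2 and NQO1, with β-actin as loading control and chemiluminescent detection. Values are mean fold change versus DMSO from two biological replicates.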

[4] = molecular target: T1, Keap1/Nrf2 (Homo sapiens); assay: Inhibition of Keap1-Nrf2 Interaction in human HaCaT cells assessed as increase in NQO1 protein level at 0.25 uM incubated for 16 hrs by Western blot analysis relative to control; type: cell-based; procedure, shortened: as §1

Sequence of Keap1/Nrf2 (Q16236 whole entry): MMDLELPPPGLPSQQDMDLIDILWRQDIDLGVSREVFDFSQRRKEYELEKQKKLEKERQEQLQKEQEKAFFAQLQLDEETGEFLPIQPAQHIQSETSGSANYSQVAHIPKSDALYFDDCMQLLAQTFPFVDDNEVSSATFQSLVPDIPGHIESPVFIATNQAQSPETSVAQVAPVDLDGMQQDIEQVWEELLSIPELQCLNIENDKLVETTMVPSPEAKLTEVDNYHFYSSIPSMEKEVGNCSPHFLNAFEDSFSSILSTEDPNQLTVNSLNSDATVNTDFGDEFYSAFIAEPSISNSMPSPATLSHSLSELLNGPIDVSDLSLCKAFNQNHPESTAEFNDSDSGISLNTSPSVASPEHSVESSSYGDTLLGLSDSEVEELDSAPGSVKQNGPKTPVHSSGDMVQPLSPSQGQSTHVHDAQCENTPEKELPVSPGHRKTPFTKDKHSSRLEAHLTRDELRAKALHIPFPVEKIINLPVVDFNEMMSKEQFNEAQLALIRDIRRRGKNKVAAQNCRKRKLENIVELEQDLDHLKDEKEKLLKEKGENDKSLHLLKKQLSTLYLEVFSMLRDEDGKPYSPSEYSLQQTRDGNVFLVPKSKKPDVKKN
Sequence of Keap1/Nrf2 (Q14145 whole entry): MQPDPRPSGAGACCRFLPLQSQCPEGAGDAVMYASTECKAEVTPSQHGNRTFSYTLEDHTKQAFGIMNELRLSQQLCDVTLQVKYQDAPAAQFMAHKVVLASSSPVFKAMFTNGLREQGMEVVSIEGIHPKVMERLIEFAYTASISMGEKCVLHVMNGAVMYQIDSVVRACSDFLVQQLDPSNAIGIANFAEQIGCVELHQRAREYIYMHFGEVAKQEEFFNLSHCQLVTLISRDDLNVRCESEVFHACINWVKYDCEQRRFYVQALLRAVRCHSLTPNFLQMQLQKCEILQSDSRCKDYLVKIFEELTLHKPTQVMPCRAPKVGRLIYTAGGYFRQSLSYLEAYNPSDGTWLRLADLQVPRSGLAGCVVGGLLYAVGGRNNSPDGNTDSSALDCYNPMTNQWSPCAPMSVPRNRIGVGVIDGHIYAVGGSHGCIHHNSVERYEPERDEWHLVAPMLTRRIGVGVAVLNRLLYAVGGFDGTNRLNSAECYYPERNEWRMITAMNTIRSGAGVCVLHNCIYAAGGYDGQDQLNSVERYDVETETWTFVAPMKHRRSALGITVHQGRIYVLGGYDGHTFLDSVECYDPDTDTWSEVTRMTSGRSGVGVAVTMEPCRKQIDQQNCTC
T1 sequence (Q14145 whole entry, looked up): as the sequence (Q14145 whole entry) above
T1 sequence (Q16236 whole entry, looked up): as the sequence (Q16236 whole entry) above

| Compound | t1/2 [1] | logD [2] | IC50 (Keap1/Nrf2) | fold change (FC) [3] | fold change (FC) [4] |
| --- | --- | --- | --- | --- | --- |
| COc1ccc(S(=O)(=O)Nc2cnc(N(C(C)C(=O)O)S(=O)(=O)c3ccc(OC)cc3)c3ccccc23)cc1 (stereo not given) |  | -1.1 | 2300 nM |  |  |
| COc1ccc(S(=O)(=O)N(C)c2cnc(N(CC(=O)O)S(=O)(=O)c3ccc(OC)cc3)c3ccccc23)cc1 | 0.1 h | 0 | 1000 nM |  |  |
| COC(=O)[C@]12CCC(C)(C)C[C@H]1[C@H]1C(=O)C=C3[C@@]4(C)C=C(C#N)C(=O)C(C)(C)[C@@H]4CC[C@@]3(C)[C@]1(C)CC2 |  |  |  | 3.34 | 1.43 |
| O=C(O)CN(c1ncc(N(CC(F)(F)F)S(=O)(=O)c2ccc(F)cc2)c2ccccc12)S(=O)(=O)c1ccc(F)cc1 | > 3 h | 0.6 | 420 nM |  |  |
| COc1ccc(S(=O)(=O)N(CC(F)(F)F)c2cnc(N(CC(=O)O)S(=O)(=O)c3ccc(OC)cc3)c3ccccc23)cc1 | 2.27 h | 0.5 |  |  |  |
| O=C(O)CN(c1cnc(N(CC(=O)O)S(=O)(=O)c2ccc(O)cc2)c2ccccc12)S(=O)(=O)c1ccc(O)cc1 | 0.05 h |  | 350 nM |  |  |
| COc1ccc(S(=O)(=O)N(CC(=O)O)c2cnc(N(CC(=O)O)S(=O)(=O)c3ccc(F)cc3)c3ccccc23)cc1 |  | -1.9 | 280 nM |  |  |
| COc1ccc(S(=O)(=O)Nc2ncc(N(CC(=O)O)S(=O)(=O)c3ccc(OC)cc3)c3ccccc23)cc1 |  | -0.5 | 1100 nM |  |  |
| O=C(O)CN(c1cnc(N(CC(=O)O)S(=O)(=O)c2ccc(F)cc2)c2ccccc12)S(=O)(=O)c1ccc(F)cc1 |  |  | 430 nM |  |  |

Results, then the molecule that gave them:

| t1/2 [1] | logD [2] | IC50 (Keap1/Nrf2) | fold change (FC) [3] | fold change (FC) [4] | Compound |
| --- | --- | --- | --- | --- | --- |
| > 3 h | 0.6 | 130 nM |  |  | COc1ccc(S(=O)(=O)N(CC(F)(F)F)c2cnc(N(CC(=O)O)S(=O)(=O)c3ccc(F)cc3)c3ccccc23)cc1 |
| > 3 h | 0.5 | 120 nM |  |  | COc1ccc(S(=O)(=O)N(CC(=O)O)c2ncc(N(CC(F)(F)F)S(=O)(=O)c3ccc(F)cc3)c3ccccc23)cc1 |
|  | -1.8 | 240 nM |  |  | COc1ccc(S(=O)(=O)N(CC(=O)O)c2ncc(N(CC(=O)O)S(=O)(=O)c3ccc(F)cc3)c3ccccc23)cc1 |
| 1.62 h | 0.2 | 55 nM |  |  | COc1ccc(S(=O)(=O)N(CC(F)F)c2cnc(N(CC(=O)O)S(=O)(=O)c3ccc(OC)cc3)c3ccccc23)cc1 |
| 0.617 h |  | 230 nM |  |  | COc1ccc(S(=O)(=O)Nc2cnc(N(CC(=O)O)S(=O)(=O)c3ccc(OC)cc3)c3ccccc23)cc1 |
| 0.967 h | -0.1 | 210 nM |  |  | COc1ccc(S(=O)(=O)N(CCF)c2cnc(N(CC(=O)O)S(=O)(=O)c3ccc(OC)cc3)c3ccccc23)cc1 |

Source: ChEMBL document CHEMBL4602608, “Isoquinoline Kelch-like ECH-Associated Protein 1-Nuclear Factor (Erythroid-Derived 2)-like 2 (KEAP1-NRF2) Inhibitors with High Metabolic Stability” (J Med Chem, 2020)
